Bioassay records (PubChem)
CaV13 ICDI inh: Disruptors of the CACNA1D IQ motif to Ca2+-dependent inactivation inhibitor domain association, primary screening, Förster resonance energy transfer in intact living … | HEK cells, CFP/YFP FRET ICDI-IQ, plate reader, 10 min; percent FRET-ratio fall versus neutral wells | 340,000 compounds, 0.098% hits | inhibition, % at 12.3 µM | AID 743397;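 active = mean replicate inhibition of at least 30% and at least 1% of replicates passing that level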;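 note: 0% = median of the neutral control wells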
FAS-TE inh: FAS thioesterase domain inhibitors, primary screen, biochemical, fluorescence intensity, uHTS; recombinant FAS-TE, OMFH fluorogenic substrate, fluorescence endpoint; inhibition, % at 15 µM; AID 602261, 2012; Fatty acid synthase (Homo sapiens), P49327; 360,000 compounds, 0.67% hits;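 active = compounds whose normalised, plate-corrected inhibition of enzyme fluorescence in the single-dose primary screen is 50% or more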;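 note: 0% = DMSO with enzyme and 100% = substrate without enzyme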
Arrestin-AP2 inh: inhibitors of beta-arrestin/AP2 binding, primary screen, biochemical, GPCR trafficking, flow cytometry | beta-arrestin 1 C-terminal peptide binding to AP2 beta2-adaptin appendage (human) | 340,000 compounds, 0.31% hits | FITC-arrestin peptide / GST-AP2 beads; AP2 beta2 appendage carries R879A mutation | AID 504490, 2011 | inhibition, % at 10 µM;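 active = inhibition above a set limit, near 3 SD of compounds lacking own fluorescence, cut at about 54% in these data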;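 note: plate controls were DMSO wells for no effect and 5 µM unlabelled arrestin peptide for full effect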
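Material – AP2 appendage R879A on GSH beads · Buffer or medium – PBS with 0.05% Tween 20 and 0.1% BSA · Probe or stimulus – fluorescein-tagged arrestin peptide at 50 nM final · Incubation – compound with beads 12 min RT, then probe 1 h RT · Detection – high-throughput flow cytometry of beads, ex 488, em 535 nm · Evaluation – percent response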
ADAM10 inh: human ADAM10 inhibitors, primary screen, biochemical, QFRET, HTS; Disintegrin and metalloproteinase domain-containing protein 10 (Homo sapiens), O14672; recombinant ADAM10, EDANS/DABCYL FRET peptide cleavage, 3 h; inhibition, % at 7 µM; 370,000 compounds, 0.62% hits; AID 720582, 2013;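 active = inhibition above a per-campaign cutoff equal to the mean of compounds falling between control-based bounds plus 3 SD, cut at about 20% in these data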;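 note: 0% = DMSO wells while the 100% control is not disclosed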
ADAM17 inh: ADAM17 inhibitors, primary screen, biochemical, QFRET; recombinant ADAM17, EDANS/DABCYL FRET peptide cleavage; inhibition, % at 6.95 µM; 370,000 compounds, 0.83% hits; AID 720648, 2013;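 active = inhibition above the mean of compounds lying between control limits plus 3 SD, set per campaign, cut at about 8.5% in these data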;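 note: 0% = DMSO-only wells as the low control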
CendR NRP1 mod: modulators of CendR peptide binding to NRP-1, primary screen, biochemical, fluorescence polarization, uHTS | FAM-RPARPAR peptide binding to NRP-1 | inhibition, % at 25 µM | 360,000 compounds, 0.85% hits | AID 602438, 2012;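 active = inhibition or corrected inhibition above about 18%, plus a signal ratio from 0.5 to 1.5, limit read from the data, passing the limit was not always enough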
Target sequence (O14786 whole entry, looked up): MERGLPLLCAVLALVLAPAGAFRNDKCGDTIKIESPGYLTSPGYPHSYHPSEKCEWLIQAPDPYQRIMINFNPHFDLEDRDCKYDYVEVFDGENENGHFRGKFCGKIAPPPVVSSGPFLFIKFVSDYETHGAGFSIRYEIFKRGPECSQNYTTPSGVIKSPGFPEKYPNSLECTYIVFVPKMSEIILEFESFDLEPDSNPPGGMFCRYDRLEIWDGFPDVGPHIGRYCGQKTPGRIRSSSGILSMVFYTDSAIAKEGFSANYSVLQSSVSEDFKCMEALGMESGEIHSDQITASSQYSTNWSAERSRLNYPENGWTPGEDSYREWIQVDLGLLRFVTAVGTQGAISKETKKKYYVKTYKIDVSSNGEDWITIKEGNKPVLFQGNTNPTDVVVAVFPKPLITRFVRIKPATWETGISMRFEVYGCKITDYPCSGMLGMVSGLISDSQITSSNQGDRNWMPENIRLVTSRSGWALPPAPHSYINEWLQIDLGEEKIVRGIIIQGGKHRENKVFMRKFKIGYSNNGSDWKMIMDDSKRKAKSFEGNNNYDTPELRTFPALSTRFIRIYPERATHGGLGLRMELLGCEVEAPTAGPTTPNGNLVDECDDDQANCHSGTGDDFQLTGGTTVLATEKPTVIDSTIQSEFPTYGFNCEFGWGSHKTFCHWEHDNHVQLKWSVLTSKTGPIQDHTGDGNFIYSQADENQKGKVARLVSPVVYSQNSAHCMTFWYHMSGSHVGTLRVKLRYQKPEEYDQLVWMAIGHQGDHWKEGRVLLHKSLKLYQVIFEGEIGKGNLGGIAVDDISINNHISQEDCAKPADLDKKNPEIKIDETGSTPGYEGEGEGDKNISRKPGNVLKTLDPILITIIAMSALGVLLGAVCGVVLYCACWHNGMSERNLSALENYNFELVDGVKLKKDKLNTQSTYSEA
ADAM10 confirm: human ADAM10 inhibitors, confirmation, biochemical, QFRET, triplicate. ADAM10 QFRET peptide cleavage, EDANS fluorescence. 2,100 compounds, 1% hits. shares compounds with ADAM10 inh. inhibition, % at 6.95 µM;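 active = inhibition above about 20% chosen separately for each screening run, limit read from the data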;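 note: 0% = DMSO wells and 100% = marimastat wells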
ADAM17 counter: ADAM17 inhibitors, counter-screen for ADAM10 exosite inhibitor project, biochemical, QFRET, high throughput; shares compounds with ADAM10 inh; ADAM17 QFRET peptide cleavage, EDANS fluorescence; inhibition, % at 6.95 µM; 2,100 compounds, 0.5% hits;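 active = mean triplicate inhibition above the solvent-only control wells' mean plus 3 SD, cut at about 12% in these data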;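 note: 0% = DMSO wells and 100% = marimastat wells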
* hit, by the source's call. A selection: hits, their analogues and other compounds. The true share with any hit is near 2.9%.

What do the screens show for `Cc1ccc(N(CC(=O)Nc2ccc3c(c2)OCCO3)S(=O)(=O)c2c(C)n[nH]c2C)cc1`?
CaV13 ICDI inh: -3; FAS-TE inh: -5; Arrestin-AP2 inh: 6; ADAM10 inh: 20*; ADAM17 inh: 6; CendR NRP1 mod: 5; ADAM10 confirm: 0; ADAM17 counter: 0

How did CCOC(=O)C1(C(=O)OCC)Cc2c([nH]c3ccccc23)[C@]2(N1)C(=O)N(C)c1ccc(Br)cc12 do in these assays?
ADAM10 inh: 25*; ADAM17 inh: 12*; ADAM10 confirm: 5; ADAM17 counter: 2

How did O=C(COC(=O)c1cc(-c2cccs2)nn1-c1ccccc1)Nc1ccc(Cl)c([N+](=O)[O-])c1 do in these assays?
CaV13 ICDI inh: -3; FAS-TE inh: 41; Arrestin-AP2 inh: 10; ADAM10 inh: 21*; ADAM17 inh: 7; CendR NRP1 mod: -6; ADAM10 confirm: 6; ADAM17 counter: 2

Results for Nc1[nH]c(C(=O)c2ccccc2)c(-c2ccccc2[N+](=O)[O-])c1C(=O)NCCc1c[nH]c2ccccc12 ?
CaV13 ICDI inh: -6; ADAM10 inh: 25*; ADAM17 inh: 12*; ADAM10 confirm: 3; ADAM17 counter: 2

Results for CCN(CC)C(=O)CC[C@@H]1CC[C@]2(CCCN(Cc3nccs3)C2)O1 ?
ADAM10 inh: -10; ADAM17 inh: -3

How did Cc1ccc(-c2cc(C(=O)NN=Cc3c4ccccc4cc4ccccc34)[nH]n2)cc1C do in these assays?
ADAM10 inh: -10; ADAM17 inh: -4

How did Cc1ccc(/C=N/NC(=O)CSc2nnc(-c3ccccc3)n2-c2ccc(Cl)cc2)o1 do in these assays?
CaV13 ICDI inh: -3; FAS-TE inh: 1; Arrestin-AP2 inh: -6; ADAM10 inh: 27*; ADAM17 inh: 8; CendR NRP1 mod: -10; ADAM10 confirm: 2; ADAM17 counter: 1

How did O=C(NCCc1nc2ccccc2[nH]1)/C(=C/c1ccc2c(c1)OCO2)NC(=O)c1ccc(Cl)cc1Cl do in these assays?
CaV13 ICDI inh: -5; FAS-TE inh: 36; Arrestin-AP2 inh: 13; ADAM10 inh: 22*; ADAM17 inh: 3; CendR NRP1 mod: -2; ADAM10 confirm: 32*; ADAM17 counter: 6

Results for CCOc1ccc(S(=O)(=O)n2cnc3ccccc32)cc1 ?
CaV13 ICDI inh: 0; FAS-TE inh: -3; Arrestin-AP2 inh: 1; ADAM10 inh: 64*; ADAM17 inh: -1; CendR NRP1 mod: 6; ADAM10 confirm: 3; ADAM17 counter: 0

How did CCCNC(=O)C[C@@H]1C[C@@H]2c3cc(NS(=O)(=O)c4ccc(OC)cc4)ccc3O[C@@H]2[C@@H](CO)O1 do in these assays?
CaV13 ICDI inh: -4; FAS-TE inh: -3; ADAM10 inh: -7; ADAM17 inh: -4; CendR NRP1 mod: -6

Results for O=C(C[C@@H]1C[C@@H]2c3cc(NS(=O)(=O)c4ccc(F)cc4)ccc3O[C@@H]2[C@@H](CO)O1)NC1CCCCC1 ?
CaV13 ICDI inh: -7; FAS-TE inh: -4; ADAM10 inh: -1; ADAM17 inh: -2; CendR NRP1 mod: -8

What do the screens show for `COCCN1C(=O)CCC1(C)c1nnnn1-c1c(C)cccc1C` (centres undefined)?
CaV13 ICDI inh: -9; FAS-TE inh: -8; ADAM10 inh: -18; ADAM17 inh: -6; CendR NRP1 mod: 14

How did COc1ccccc1NC(=O)c1c(Nc2ccccc2F)sc(C(=O)Nc2cccc(Cl)c2)c1N do in these assays?
CaV13 ICDI inh: -5; FAS-TE inh: 15; Arrestin-AP2 inh: 5; ADAM10 inh: 27*; ADAM17 inh: 9.1*; CendR NRP1 mod: -14; ADAM10 confirm: 19; ADAM17 counter: 7

What do the screens show for `COC(=O)[C@]12C[C@H](CC(=O)NCCc3ccccc3OC)C(=O)N(CCc3ccc(OC)c(OC)c3)C1=C[C@H](COCc1ccccc1)O[C@@H]2C`?
ADAM10 inh: 21*; ADAM17 inh: 8; ADAM10 confirm: 2; ADAM17 counter: 1

Results for O=C(Nc1ccc(N2CCCC2)cc1)c1ccc(Cl)cc1Cl ?
CaV13 ICDI inh: -3; FAS-TE inh: -3; Arrestin-AP2 inh: 5; ADAM10 inh: 20*; ADAM17 inh: 5; CendR NRP1 mod: -2; ADAM10 confirm: 9; ADAM17 counter: 5

Results for COc1ccccc1NS(=O)(=O)c1ccc(-c2cnc(C3CC3)o2)cc1 ?
CaV13 ICDI inh: -3; FAS-TE inh: 12; Arrestin-AP2 inh: -6; ADAM10 inh: 3; ADAM17 inh: -1; CendR NRP1 mod: 4

How did CC(C)NC(=O)c1c(CSc2ccccc2)noc1C(=O)NCc1ccccc1 do in these assays?
CaV13 ICDI inh: -8; FAS-TE inh: 18; Arrestin-AP2 inh: 5; ADAM10 inh: 81*; ADAM17 inh: 4; CendR NRP1 mod: 32*; ADAM10 confirm: 1; ADAM17 counter: 1

What do the screens show for `COC/C=C/C1=CC2=CC(=O)C(C)(OC(=O)c3cnc4ccccc4n3)C(=O)C2=CN1CCCCO` (centres undefined)?
CaV13 ICDI inh: -12; FAS-TE inh: -11; Arrestin-AP2 inh: 16; ADAM10 inh: -2; ADAM17 inh: -4; CendR NRP1 mod: 15

Results for Cc1onc(-c2ccccc2)c1C(=O)NCC1CCN(C(=O)C(=O)c2cccs2)CC1 ?
CaV13 ICDI inh: -11; ADAM10 inh: 6; ADAM17 inh: 0

How did Cc1ccc(-n2c(COc3ccccc3)nnc2SCC(=O)Nc2ccc3c(c2)OCO3)cc1 do in these assays?
ADAM10 inh: 20*; ADAM17 inh: 8; ADAM10 confirm: 4; ADAM17 counter: 1

How did COc1ccc(S(=O)(=O)NCC(=O)N(Cc2ccco2)C(C(=O)NC(C)(C)C)C(C)C)cc1 (centres undefined) do in these assays?
CaV13 ICDI inh: -4; FAS-TE inh: -2; Arrestin-AP2 inh: 2; ADAM10 inh: 20*; ADAM17 inh: 0; CendR NRP1 mod: 0; ADAM10 confirm: 1; ADAM17 counter: 0
